Data: ChEMBL document CHEMBL1123585, “Differential effects of N-terminal modifications on the biological potencies of growth hormone releasing factor analogues with varying chain lengths” (1987)

Key:
Rattus norvegicus [1] = assay: Effect on growth hormone release(GRF) was determined in nembutal-anesthetized rat, at dose of 4 ug/100 g body weight.; assay type: functional, organism-based
Procedure, shortened: (§1)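 Male Charles River rats (175-275 g), anesthetized with sodium pentobarbital 6 mg/100 g body weight. Six to nine per group. Peptide or saline given subcutaneously in 0.5 mL, 30 min after anesthetic. Jugular vein blood taken 15 min post-injection. Plasma GH measured by radioimmunoassay and reported as ng/mL, mean ± SEM.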

[2] = biological target: T1, Growth hormone-releasing hormone receptor (Rattus norvegicus) (UniProt Q02644); assay: Effect on growth hormone release(GRF) was determined in nembutal-anesthetized rat, at dose of 10 ug/100 g body weight.; assay type: functional; procedure, shortened: as §1
T1 sequence (whole entry): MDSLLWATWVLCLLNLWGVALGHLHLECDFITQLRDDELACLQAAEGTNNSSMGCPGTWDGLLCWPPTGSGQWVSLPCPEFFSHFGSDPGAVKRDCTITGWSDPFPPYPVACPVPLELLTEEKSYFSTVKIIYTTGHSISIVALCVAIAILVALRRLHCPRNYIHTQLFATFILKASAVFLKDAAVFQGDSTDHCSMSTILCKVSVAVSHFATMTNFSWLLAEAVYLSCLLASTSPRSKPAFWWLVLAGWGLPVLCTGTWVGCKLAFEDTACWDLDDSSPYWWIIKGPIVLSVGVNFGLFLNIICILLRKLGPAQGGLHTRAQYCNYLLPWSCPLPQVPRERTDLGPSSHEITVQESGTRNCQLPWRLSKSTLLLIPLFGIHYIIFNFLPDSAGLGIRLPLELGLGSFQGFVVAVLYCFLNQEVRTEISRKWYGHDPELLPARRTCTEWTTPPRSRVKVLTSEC

[3] = biological target: T1, Growth hormone-releasing hormone receptor (Rattus norvegicus); assay: Tested for the potency of growth hormone (GRF) on subcutaneous administration in anesthetized male Charles River rats; assay type: functional, organism-based
Procedure, shortened: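 Pentobarbital-anesthetized male rats (175-275 g), six to nine per group, received two subcutaneous doses of analogue or of reference GRF(1-29)NH2, in 0.5 mL, 30 min after anesthesia. Plasma GH measured by RIA 15 min later. Potency with 95% confidence limits calculated from a four-point assay design by the Pugsley method.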

[4] = biological target: T1, Growth hormone-releasing hormone receptor (Rattus norvegicus); assay: In vitro rat pituitary cell growth hormone response was obtained; assay type: functional, cell-based; conditions: Pituitary gland cell
Rattus norvegicus [5] = assay: Effect on growth hormone release(GRF) was determined in nembutal-anesthetized rat, at dose of 80 ug/100 g body weight.; assay type: functional, organism-based; procedure, shortened: as §1
Rattus norvegicus [6] = assay: Effect on growth hormone release(GRF) was determined in nembutal-anesthetized rat, at dose of 200 ug/100 g body weight.; assay type: functional, organism-based; procedure, shortened: as §1

CC[C@H](C)[C@H](NC(=O)[C@H](C)NC(=O)[C@@H](CC(=O)O)NC(=O)[C@H](C)NC(=O)[C@@H](N)Cc1ccc(O)cc1)C(=O)N[C@@H](Cc1ccccc1)C(=O)N[C@H](C(=O)N[C@H](CC(N)=O)C(=O)N[C@@H](CO)C(=O)N[C@@H](Cc1ccc(O)cc1)C(=O)N[C@@H](CCCN=C(N)N)C(=O)N[C@@H](CCCCN)C(=O)N[C@H](C(=O)N[C@@H](CC(C)C)C(=O)NCC(=O)N[C@@H](CCC(N)=O)C(=O)N[C@@H](CC(C)C)C(=O)N[C@@H](CO)C(=O)N[C@@H](C)C(=O)N[C@@H](CCCN=C(N)N)C(=O)N[C@@H](CCCCN)C(=O)N[C@@H](CC(C)C)C(=O)N[C@@H](CC(C)C)C(=O)N[C@@H](CCC(N)=O)C(=O)N[C@@H](CC(=O)O)C(=O)N[C@H](C(=O)N[C@@H](CC(C)C)C(N)=O)[C@@H](C)CC)C(C)C)[C@@H](C)O
Plasma GH release (Rattus norvegicus [1]): 899 ng/mL
Plasma GH release [2]: 2170 ng/mL
Potency [3]: 199%
Potency [4]: 83%

CC[C@H](C)[C@H](NC(=O)[C@H](C)NC(=O)[C@H](CC(=O)O)NC(=O)[C@@H](C)NC(=O)[C@@H](N)Cc1ccc(O)cc1)C(=O)N[C@@H](Cc1ccccc1)C(=O)N[C@H](C(=O)N[C@@H](CC(N)=O)C(=O)N[C@@H](CO)C(=O)N[C@@H](Cc1ccc(O)cc1)C(=O)N[C@@H](CCCN=C(N)N)C(=O)N[C@@H](CCCCN)C(=O)N[C@H](C(=O)N[C@@H](CC(C)C)C(=O)NCC(=O)N[C@@H](CCC(N)=O)C(=O)N[C@@H](CC(C)C)C(=O)N[C@@H](CO)C(=O)N[C@@H](C)C(=O)N[C@@H](CCCN=C(N)N)C(=O)N[C@@H](CCCCN)C(=O)N[C@@H](CC(C)C)C(=O)N[C@@H](CC(C)C)C(=O)N[C@@H](CCC(N)=O)C(=O)N[C@@H](CC(=O)O)C(=O)N[C@H](C(=O)N[C@@H](CC(C)C)C(N)=O)[C@@H](C)CC)C(C)C)[C@@H](C)O (stereo in doubt; 4)
Plasma GH release (Rattus norvegicus [5]): 742 ng/mL
Potency [3]: 7%
Plasma GH release (Rattus norvegicus [6]): 1500 ng/mL
Potency [4]: 0.0004%
